Source: PubChem BioAssay (several laboratories)
A selection: hits, their analogues and other compounds. The true share with any hit is near 1.4%.
FXIIa inh: inhibitors of human coagulation factor XIIa; P00748; purified FXIIa, Boc-QGR-AMC fluorogenic substrate, 2 h; inhibition, % at 5 µM; hit rate 0.3% among 220,000; in the data active = inhibition above about 40%;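 note: 0% = enzyme with no compound and 100% = blank without enzyme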
Thrombin inh: inhibitors of human thrombin | alpha-thrombin, Boc-VPR-AMC fluorogenic substrate cleavage | inhibition, % at 5 µM | hit rate 0.26% among 220,000 | P00734;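 active = inhibition at or above 40%; inactive = inhibition below 40%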;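 note: 0% = enzyme with no compound and 100% = wells without enzyme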
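signal = AMC fluorescence, 355/460 nm | material = human alpha-thrombin enzyme | control set = enzyme without compound as high, wells lacking enzyme as low | times = reaction at room temperature | read-out basis = percent inhibition scaled between no-compound controls and no-enzyme blanks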
FXIa inh: inhibitors of human coagulation factor XIa | P03951 | purified FXIa, Boc-Glu-Ala-Arg-AMC fluorogenic substrate | inhibition, % at 5 µM | hit rate 0.14% among 220,000 | AID 798;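 active = inhibition of at least 40%; inactive = inhibition below 40%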;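 note: fluorescence of freed AMC excited at 355 nm; 0% = enzyme without compound and 100% = no enzyme blank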
KLK5 inh: kallikrein 5 (human) inhibition. hit rate 0.59% among 210,000. Q9Y337. recombinant hK5, fluorogenic AMC substrate cleavage. AID 873. inhibition, % at 5 µM;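 active = inhibition of 40% or more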;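 note: 0% = enzyme controls without compound and 100% = no-enzyme blanks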
Target sequence (Q9Y337 67-293 limits assumed): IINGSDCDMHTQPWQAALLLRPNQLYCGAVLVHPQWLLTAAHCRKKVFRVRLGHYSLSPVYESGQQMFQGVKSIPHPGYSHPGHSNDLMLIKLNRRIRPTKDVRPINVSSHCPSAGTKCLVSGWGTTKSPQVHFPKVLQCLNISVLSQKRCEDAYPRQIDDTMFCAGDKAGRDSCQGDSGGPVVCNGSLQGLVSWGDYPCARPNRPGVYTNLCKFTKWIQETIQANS
Furin inh: inhibitors of human furin | hit rate 0.061% among 220,000 | purified furin, fluorogenic substrate cleavage | AID 463115 | P09958 | inhibition, % at 20 µM or 30 µM; in the data active = inhibition above about 25%
m-calpain inh: calpain II (pig) inhibition; purified calpain II, fluorogenic peptide substrate, 30 min; inhibition, % at 16 µM; hit rate 0.37% among 220,000;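 active = inhibition above about 50%, limit read from the data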
An asterisk follows results filed as active; x = not tested or not shown.

SMILES	FXIIa inh	Thrombin inh	FXIa inh	KLK5 inh	Furin inh	m-calpain inh
CC(C)(C)c1ccc(Oc2ccc(NC(=O)CCCC(=O)O)cn2)cc1	47*	37	26	34	-5	12
CC(C)OCCCNS(=O)(=O)c1ccc2c(c1)oc(=O)n2C	21	14	16	42*	-18	3
CC(C)c1ccccc1NC(=S)NN(Cc1ccccc1)c1ccccc1	10	-3	2	-12	-9	50*
CCC(C)c1ccc(O)c(NC(=O)c2cccnc2)c1 (centres undefined)	19	1	-3	-22	-19	-3
CCN(CC)CCNC(=O)/C(=C\c1cccn1C)NC(=O)c1cccs1	16	3	12	-7	15	15
Cc1cccc(C(=O)N2CC3(C)CC2CC(C)(C)C3)c1 (centres undefined)	14	3	9	-2	-19	9
Cc1cc2cc(CN(Cc3ccc4c(c3)OCO4)C(=O)c3ccco3)c(=O)[nH]c2cc1C	9	15	2	54*	-13	-89
Cc1ccc(S(=O)(=O)CCN2C=CC(C(F)(F)F)=NCC2)cc1	41*	4	21	34	13	13
Cc1ccc(NC(=S)N2CCc3[nH]c4ccccc4c3C2)cc1	-2	-3	2	0	-13	25
CCOC(=O)C1CCCN(C2CC(=O)N(c3ccc(C)cc3)C2=O)C1 (centres undefined)	19	12	12	40*	-15	3
COc1ccc(-c2csc(N3C(=O)C4C5c6ccccc6C(c6ccccc65)[C@@H]4C3=O)n2)cc1 (some centres undefined)	8	-3	0	-20	-27	-23
CCc1cc2cc3c(cc2nc1SCC(=O)Nc1nnc(C)s1)OCCO3	3	4	-9	-27	-12	7
CN1CCN(C(=O)c2ccc3c(=O)n4c(nc3c2)CCCCC4)CC1	8	13	2	42*	-14	11
Cc1ccc(C2=NN(S(=O)(=O)c3ccccc3)C(c3ccccc3O)C2)cc1 (centres undefined)	103*	20	33	29	-7	-51
CCCCOc1ccc(C(=O)N/C(=C\c2cccc([N+](=O)[O-])c2)C(=O)OC(C)C)cc1	4	23	-15	-11	1	51*
Cc1ccc2cc(C(c3nnnn3CC3CCCO3)N3CCc4ccccc4C3)c(=O)[nH]c2c1 (centres undefined)	-4	-10	-2	-1	-16	-12
COC(=O)c1ccc(-c2noc(CN3CCCC(CNC(C)=O)C3)n2)cc1 (centres undefined)	4	-12	-3	-2	-28	-32
CC1CN(C(=O)CSc2ncnc3sccc23)CC(C)O1 (centres undefined)	-6	-5	-3	1	-7	0
Cc1ccc(S(=O)(=O)N(CC(=O)NCCC2=CCCCC2)Cc2ccccc2)cc1	42*	5	12	-15	-2	38
CC(C)COP(=O)(OCC(C)C)C(Nc1ccccc1)c1ccc2c(c1)OCO2 (centres undefined)	18	9	-2	-13	-20	51*
N=c1n(CC(=O)c2cccc([N+](=O)[O-])c2)c2ccccc2n1Cc1ccccc1	4	-2	1	2	-19	-42
O=C(Cn1nnc(-c2ccncc2)n1)NCCc1ccccc1	9	10	-2	48*	-21	-95
O=C(O)[C@@H](c1ccccc1)N1Cc2ccccc2C1=O	13	1	7	49*	-10	-14
CN(C)c1cccc(C(=O)n2cc(C(=O)c3cc(F)ccc3O)cn2)c1	41*	16	4	32	-16	-34
Cc1ccc(NC(=O)CSc2nnc(CNC(=O)c3c(F)cccc3Cl)o2)cc1	-15	-2	4	1	-19	21
SMILES	FXIIa inh	Thrombin inh	FXIa inh	KLK5 inh	Furin inh	m-calpain inh
CN(C)/C=C/C(=O)c1ccc(Oc2ncccn2)cc1	2	1	-5	-8	-16	9
N#Cc1c(N)nc2c3c(sc(=N)c2c1N)NC(=O)CC3c1ccccc1 (centres undefined)	1	-1	-4	-8	-16	-126
CC(=O)c1ccc(OCC(O)CN2C(C)CCCC2C)cc1 (centres undefined)	13	14	2	52*	-29	2
COc1ccccc1N1CCN(C/C(O)=C(\C#N)c2nc(-c3ccccc3)cs2)CC1	43*	10	23	-14	-29	-121
Cc1cc(/C(N)=N/OC(=O)c2cccc(Cl)c2)no1	17	5	-3	-2	-21	-9
CCCCCn1c(=O)c(-c2nc3ccccc3c(=O)[nH]2)c(O)c2ccccc21	-10	-1	-12	-9	-17	6
O=C(C1CC1)N1CCc2cc(Br)cc(S(=O)(=O)N3CCCCCC3)c21	19	5	4	1	-10	15
Cc1cc(Oc2ccc(-c3nnc(-c4ccccc4)o3)cc2[N+](=O)[O-])ccc1Cl	25	18	20	43*	-6	38
O=C1CC(=C(c2ccccc2)c2ccccc2)C(=O)N1CCCN1CCN(c2cccc(Cl)c2)CC1	11	2	15	-3	-16	12
COc1ccc(C(=O)c2nc3c(n2O)CCCCC3)cc1	10	-1	1	-4	-2	2
COc1cccc(/C=C(/C(=O)OCC(=O)NC2CCCC(C)C2C)c2ccccc2)c1 (centres undefined)	9	-6	5	-16	9	56*
O=S1(=O)CC2N=C(N(Cc3c(F)cccc3Cl)c3ccccc3F)SC2C1 (centres undefined)	10	-4	7	-7	-19	-51
COc1ccc(/C=N/OCC(=O)Nc2ccc3c(c2)OCO3)c(OC)c1	14	-1	5	2	-14	56*
CC(C)(Oc1ccc(Cl)cc1)C(=O)OCn1nnc2ccccc2c1=O	13	-4	3	-26	-39	0
COc1ccccc1C(=O)n1nc(-c2cccnc2)nc1N	85*	x	-4	61*	-11	-11
COCCn1cc(C(=O)c2ccccc2OCC(=O)Nc2cc(C)on2)cc(C#N)c1=O	4	24	6	42*	-6	-3
CN(CC(=O)Nc1ccc(S(=O)(=O)N2CCCC2)cc1)CC(=O)Nc1cccc(F)c1	9	x	6	2	-12	18
Cc1cc(C)cc(NC(=O)C(=O)NCCc2c[nH]c3ccccc23)c1	4	-5	-1	5	-23	65*
Clc1ccc(-c2csc(N3CCOCC3)n2)cc1	38	24	48*	45*	-13	29
O=C(COC(=O)CCN=C1NS(=O)(=O)c2ccccc21)NC1CCCCCCC1	6	3	5	5	-16	-11
CN(C)c1ccc(P(=O)(OCc2ccccc2)C(O)c2ccncc2)cc1 (centres undefined)	23	3	11	-9	-17	8
CCc1ccc(C(=O)COC(=O)c2nn(C)c(=O)c3ccccc23)cc1	2	-6	-3	-3	-19	27
CCOc1ccc(NC(=O)CC2C(=O)N(c3ccc(OC)cc3)C(=O)N2CCc2ccc(OC)c(OC)c2)cc1 (centres undefined)	4	-7	-1	-2	-21	-44
O=C(COc1ccc(Cl)cc1Cl)N1CCCN(C(=O)COc2ccc(Cl)cc2Cl)CC1	13	1	-1	20	-18	8
